Measured values reported in ChEMBL document CHEMBL4665633, “Cereblon versus VHL: Hijacking E3 ligases against each other using PROTACs” (Bioorg Med Chem, 2019).
Calls of active or inactive are those of the source. No cut-off for these calls is given here.

Legend:
Assay type in all cases: cell-based
[1] = biological target: T1, Protein cereblon/von Hippel-Lindau disease tumor suppressor (Homo sapiens, UniProt P40337+Q96SW2); test: Protac activity at VHL/CRBN in human HeLa cells assessed as pVHL30 protein abundance at 10 nM after 4 hrs by Western blot analysis relative to DMSO
Procedure, shortened: (§1)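 HeLa cells (5 × 10⁵, DMEM + 10% FBS, 37 °C, 5% CO₂, ≤30 passages) seeded overnight, then treated 4 h with compound at single or graded concentrations (0.1% v/v DMSO final). RIPA lysates equalised by Bradford; SDS-PAGE and anti-CRBN/anti-VHL immunoblots; bands normalised to β-tubulin and expressed as % of mean DMSO vehicle. DC₅₀ from fit of band intensity versus log[concentration].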

[2] = biological target: T1, Protein cereblon/von Hippel-Lindau disease tumor suppressor; test: Protac activity at VHL/CRBN in human HeLa cells assessed as CRBN protein abundance at 10 nM after 4 hrs by Western blot analysis relative to DMSO; procedure, shortened: as §1
[3] = biological target: T1, Protein cereblon/von Hippel-Lindau disease tumor suppressor; test: Protac activity at VHL/CRBN in human HeLa cells assessed as pVHL19 protein abundance at 10 nM after 4 hrs by Western blot analysis relative to DMSO; procedure, shortened: as §1
[4] = biological target: T1, Protein cereblon/von Hippel-Lindau disease tumor suppressor; test: Protac activity at VHL/CRBN in human HeLa cells assessed as pVHL19 protein abundance at 1 uM after 4 hrs by Western blot analysis relative to DMSO
Procedure, shortened: (§2)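 HeLa cells seeded overnight, then exposed to 1 µM compound (0.1% v/v DMSO final) over a time course. Cells were DPBS-washed and RIPA-lysed with protease inhibitors and benzonase; equal protein was loaded. Immunoblots for CRBN and VHL isoforms were quantified against β-tubulin and reported relative to the averaged 0.1% DMSO vehicle.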

[5] = biological target: T1, Protein cereblon/von Hippel-Lindau disease tumor suppressor; test: Protac activity at VHL/CRBN in human HeLa cells assessed as induction of VHL degradation at 1 uM after 4 hrs by Western blot analysis; procedure, shortened: as §1
[6] = biological target: T1, Protein cereblon/von Hippel-Lindau disease tumor suppressor; test: Protac activity at VHL/CRBN in human HeLa cells assessed as pVHL30 protein abundance at 1 uM after 4 hrs by Western blot analysis relative to DMSO; procedure, shortened: as §2
[7] = biological target: T1, Protein cereblon/von Hippel-Lindau disease tumor suppressor; test: Protac activity at VHL/CRBN in human HeLa cells assessed as CRBN protein abundance at 1 uM after 4 hrs by Western blot analysis relative to DMSO; procedure, shortened: as §2
[8] = biological target: T1, Protein cereblon/von Hippel-Lindau disease tumor suppressor; test: Protac activity at VHL/CRBN in human HeLa cells assessed as induction of CRBN degradation at 1 uM after 4 hrs by Western blot analysis relative to control; procedure, shortened: as §1
[9] = biological target: T1, Protein cereblon/von Hippel-Lindau disease tumor suppressor; test: Protac activity at VHL/CRBN in human HeLa cells assessed as CRBN protein abundance after 4 hrs by Western blot analysis relative to DMSO
Procedure, shortened: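 HeLa cells (DMEM, 10% FBS, penicillin/streptomycin, L-glutamine; 37 °C, 5% CO2) seeded at 5 × 10⁵ per well overnight, then treated in 0.1% v/v final DMSO. Cells were lysed in RIPA with protease inhibitors and benzonase, and equal protein was run on SDS-PAGE/nitrocellulose blots probed with anti-CRBN. Bands were normalised to β-tubulin and expressed relative to mean 0.1% DMSO vehicle.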

[10] = biological target: T1, Protein cereblon/von Hippel-Lindau disease tumor suppressor; test: Protac activity at VHL/CRBN in HEK293 cells assessed as CRBN protein abundance at 1 uM after 24 hrs by Western blot analysis relative to DMSO
Procedure, shortened: (§3)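 HEK293 cells (DMEM, 10% FBS, penicillin/streptomycin, L-glutamine; 37 °C, 5% CO2; ≤30 passages) seeded at 1 × 10⁶ per well overnight, then treated with compound at 0.1% v/v final DMSO. Cells were lysed in RIPA with protease inhibitors and benzonase, then clarified. Equal Bradford-quantified protein was immunoblotted for CRBN/VHL. Bands were normalised to β-tubulin and expressed as % of mean 0.1% DMSO vehicle.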

[11] = biological target: T1, Protein cereblon/von Hippel-Lindau disease tumor suppressor; test: Protac activity at VHL/CRBN in HEK293 cells assessed as pVHL19 protein abundance at 1 uM after 24 hrs by Western blot analysis relative to DMSO; procedure, shortened: as §3
[12] = biological target: T1, Protein cereblon/von Hippel-Lindau disease tumor suppressor; test: Protac activity at VHL/CRBN in HEK293 cells assessed as CRBN protein abundance at 1 uM after 4 hrs by Western blot analysis relative to DMSO; procedure, shortened: as §3
[13] = biological target: T1, Protein cereblon/von Hippel-Lindau disease tumor suppressor; test: Protac activity at VHL/CRBN in HEK293 cells assessed as pVHL30 protein abundance at 1 uM after 24 hrs by Western blot analysis relative to DMSO; procedure, shortened: as §3
[14] = biological target: T1, Protein cereblon/von Hippel-Lindau disease tumor suppressor; test: Protac activity at VHL/CRBN in HEK293 cells assessed as pVHL30 protein abundance after 4 hrs by Western blot analysis relative to DMSO; procedure, shortened: as §3
[15] = biological target: T1, Protein cereblon/von Hippel-Lindau disease tumor suppressor; test: Protac activity at VHL/CRBN in HEK293 cells assessed as CRBN protein abundance after 4 hrs by Western blot analysis relative to DMSO; procedure, shortened: as §3
[16] = biological target: T1, Protein cereblon/von Hippel-Lindau disease tumor suppressor; test: Protac activity at VHL/CRBN in HEK293 cells assessed as pVHL19 protein abundance at 1 uM after 4 hrs by Western blot analysis relative to DMSO; procedure, shortened: as §3
[17] = biological target: T1, Protein cereblon/von Hippel-Lindau disease tumor suppressor; test: Protac activity at VHL/CRBN in human HeLa cells assessed as pVHL30 protein abundance after 4 hrs by Western blot analysis relative to DMSO; procedure, shortened: as §1
[18] = biological target: T1, Protein cereblon/von Hippel-Lindau disease tumor suppressor; test: Protac activity at VHL/CRBN in human HeLa cells assessed as pVHL19 protein abundance at 1 uM after 24 hrs by Western blot analysis relative to DMSO; procedure, shortened: as §2
[19] = biological target: T1, Protein cereblon/von Hippel-Lindau disease tumor suppressor; test: Protac activity at VHL/CRBN in HEK293 cells assessed as pVHL19 protein abundance after 4 hrs by Western blot analysis relative to DMSO; procedure, shortened: as §3
[20] = biological target: T1, Protein cereblon/von Hippel-Lindau disease tumor suppressor; test: Protac activity at VHL/CRBN in human HeLa cells assessed as CRBN protein abundance at 1 uM after 24 hrs by Western blot analysis relative to DMSO; procedure, shortened: as §2
[21] = biological target: T1, Protein cereblon/von Hippel-Lindau disease tumor suppressor; test: Protac activity at VHL/CRBN in HEK293 cells assessed as pVHL30 protein abundance at 1 uM after 4 hrs by Western blot analysis relative to DMSO; procedure, shortened: as §3
[22] = biological target: T1, Protein cereblon/von Hippel-Lindau disease tumor suppressor; test: Protac activity at VHL/CRBN in human HeLa cells assessed as pVHL30 protein abundance at 1 uM after 24 hrs by Western blot analysis relative to DMSO; procedure, shortened: as §2
[23] = biological target: T1, Protein cereblon/von Hippel-Lindau disease tumor suppressor; test: Protac activity at VHL/CRBN in human HeLa cells assessed as pVHL19 protein abundance after 4 hrs by Western blot analysis relative to DMSO; procedure, shortened: as §1

T1 sequence (P40337 whole entry, looked up): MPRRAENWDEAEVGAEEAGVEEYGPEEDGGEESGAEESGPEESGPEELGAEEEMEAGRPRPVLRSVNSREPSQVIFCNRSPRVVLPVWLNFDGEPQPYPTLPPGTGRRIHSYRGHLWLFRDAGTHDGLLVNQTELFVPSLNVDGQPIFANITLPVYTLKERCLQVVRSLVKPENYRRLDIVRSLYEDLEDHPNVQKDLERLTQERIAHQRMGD
T1 sequence (Q96SW2 whole entry, looked up): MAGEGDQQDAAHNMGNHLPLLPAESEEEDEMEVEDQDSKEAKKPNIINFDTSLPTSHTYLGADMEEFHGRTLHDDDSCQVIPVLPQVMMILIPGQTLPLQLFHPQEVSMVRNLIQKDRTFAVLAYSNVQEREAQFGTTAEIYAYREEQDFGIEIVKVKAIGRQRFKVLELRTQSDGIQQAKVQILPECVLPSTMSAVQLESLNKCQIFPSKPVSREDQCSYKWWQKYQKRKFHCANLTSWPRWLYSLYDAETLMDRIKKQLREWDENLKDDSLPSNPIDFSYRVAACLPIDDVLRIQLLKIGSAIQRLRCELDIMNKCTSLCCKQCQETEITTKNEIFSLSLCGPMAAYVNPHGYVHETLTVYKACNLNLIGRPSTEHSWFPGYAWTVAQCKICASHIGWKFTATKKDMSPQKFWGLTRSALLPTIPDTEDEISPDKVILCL

| SMILES | Activity [1] | Activity [2] | Activity [3] | Activity [4] | Activity [5] | Activity [6] | Activity [7] | further results |
| --- | --- | --- | --- | --- | --- | --- | --- | --- |
| Cc1ncsc1-c1ccc(CNC(=O)[C@@H]2C[C@@H](O)CN2C(=O)[C@@H](NC(=O)C2(F)CC2)C(C)(C)SCCCCC(=O)NCCNc2cccc3c2C(=O)N(C2CCC(=O)NC2=O)C3=O)cc1 (some centres undefined) | 53% | 82% | 93% | 117% | inactive | 114% | 81% |  |
| Cc1ncsc1-c1ccc(CNC(=O)[C@@H]2C[C@@H](O)CN2C(=O)[C@@H](NC(=O)COCCOCCOCCOCCOCCOCCOCCOCCOCC(=O)NCCNc2cccc3c2C(=O)N(C2CCC(=O)NC2=O)C3=O)C(C)(C)C)cc1 (some centres undefined) | 54% | 82% | 99% | 95% | inactive | 91% | 91% |  |
| Cc1ncsc1-c1ccc(CNC(=O)[C@@H]2C[C@@H](O)CN2C(=O)[C@@H](NC(=O)COCCOCCOCCOCCOCCOCC(=O)N[C@H](C(=O)N2C[C@H](O)C[C@H]2C(=O)NCc2ccc(-c3scnc3C)cc2)C(C)(C)C)C(C)C)cc1 | 0% | 87% | 97% | 97% | inactive | 1% | 103% | Activity [9]: 99%; Activity [10]: 109%; Activity [11]: 99%; Activity [12]: 102%; Activity [13]: 3%; Activity [14]: 6%; Activity [15]: 100%; Activity [16]: 95%; Activity [17]: 0%; Activity [18]: 122%; Activity [19]: 95%; Activity [20]: 118%; Activity [21]: 1%; Activity [22]: 11%; Activity [23]: 100% |
| O=C1CCC(N2C(=O)c3cccc(NCCOCCOCCNc4cccc5c4C(=O)N(C4CCC(=O)NC4=O)C5=O)c3C2=O)C(=O)N1 (centres undefined) | 95% | 38% | 95% | 100% | inactive | 87% | 34% | Activity [9]: 40%; Activity [10]: 25%; Activity [11]: 99%; Activity [12]: 37%; Activity [13]: 96%; Activity [14]: 95%; Activity [15]: 52%; Activity [16]: 97%; Activity [17]: 109%; Activity [18]: 107%; Activity [19]: 94%; Activity [20]: 29%; Activity [21]: 99%; Activity [22]: 102%; Activity [23]: 104% |
| Cc1ncsc1-c1ccc(CNC(=O)[C@@H]2C[C@@H](O)CN2C(=O)[C@@H](NC(=O)C2(F)CC2)C(C)(C)SCCOCCOCCOCCOCCOCC(=O)NCCNc2cccc3c2C(=O)N(C2CCC(=O)NC2=O)C3=O)cc1 (some centres undefined) | 87% | 82% | 89% | 112% | inactive | 110% | 68% |  |
| Cc1ncsc1-c1ccc(CNC(=O)[C@@H]2C[C@@H](O)CN2C(=O)[C@@H](NC(=O)COCCOCCOCCOCCOCC(=O)NCCNc2cccc3c2C(=O)N(C2CCC(=O)NC2=O)C3=O)C(C)(C)C)cc1 (some centres undefined) | 53% | 81% | 92% | 103% | inactive | 95% | 94% |  |
| Cc1ncsc1-c1ccc(CNC(=O)[C@@H]2C[C@@H](O)CN2C(=O)[C@@H](NC(=O)COCCOCCOCCOCCOCCOCC(=O)NCCNc2cccc3c2C(=O)N(C2CCC(=O)NC2=O)C3=O)C(C)(C)C)cc1 (some centres undefined) | 80% | 85% | 93% | 97% | inactive | 96% | 86% |  |
| Cc1ncsc1-c1ccc(CNC(=O)[C@@H]2C[C@@H](O)CN2C(=O)[C@@H](NC(=O)COCCCCCCOCC(=O)NCCNc2cccc3c2C(=O)N(C2CCC(=O)NC2=O)C3=O)C(C)(C)C)cc1 (some centres undefined) | 50% | 75% | 101% | 100% | inactive | 75% | 65% |  |

More lines, main results first:

| Activity [1] | Activity [2] | Activity [3] | Activity [4] | Activity [5] | Activity [6] | Activity [7] | SMILES | further results |
| --- | --- | --- | --- | --- | --- | --- | --- | --- |
| 67% | 91% | 98% | 103% | inactive | 101% | 94% | Cc1ncsc1-c1ccc(CNC(=O)[C@@H]2C[C@@H](O)CN2C(=O)[C@@H](NC(=O)COCCOCCOCCOCC(=O)NCCNc2cccc3c2C(=O)N(C2CCC(=O)NC2=O)C3=O)C(C)(C)C)cc1 (some centres undefined) |  |
| 64% | 80% | 100% | 134% | inactive | 126% | 95% | Cc1ncsc1-c1ccc(CNC(=O)[C@@H]2C[C@@H](O)CN2C(=O)[C@@H](NC(=O)C2(F)CC2)C(C)(C)C)c(OCCCCC(=O)NCCNc2cccc3c2C(=O)N(C2CCC(=O)NC2=O)C3=O)c1 (some centres undefined) |  |
| 76% | 86% | 89% | 103% | inactive | 77% | 46% | Cc1ncsc1-c1ccc(CNC(=O)[C@@H]2C[C@@H](O)CN2C(=O)[C@@H](NC(=O)C2(F)CC2)C(C)(C)C)c(OCCOCCOCCOCCOCCOCC(=O)NCCNc2cccc3c2C(=O)N(C2CCC(=O)NC2=O)C3=O)c1 (some centres undefined) | Activity [8]: 54% |
| 75% | 78% | 87% | 121% | inactive | 104% | 71% | Cc1ncsc1-c1ccc(CNC(=O)[C@@H]2C[C@@H](O)CN2C(=O)[C@@H](NC(=O)C2(F)CC2)C(C)(C)SCCOCCOCCOCC(=O)NCCNc2cccc3c2C(=O)N(C2CCC(=O)NC2=O)C3=O)cc1 (some centres undefined) |  |
| 104% | 91% | 94% | 102% | inactive | 89% | 91% | Cc1ncsc1-c1ccc(CNC(=O)[C@@H]2C[C@@H](O)CN2C(=O)[C@@H](NC(=O)COCCOCCOCC(=O)NCCNc2cccc3c2C(=O)N(C2CCC(=O)NC2=O)C3=O)C(C)(C)C)cc1 (some centres undefined) |  |
| 76% | 94% | 97% | 115% | inactive | 113% | 71% | Cc1ncsc1-c1ccc(CNC(=O)[C@@H]2C[C@@H](O)CN2C(=O)[C@@H](NC(=O)C2(F)CC2)C(C)(C)C)c(OCCOCCOCCOCC(=O)NCCNc2cccc3c2C(=O)N(C2CCC(=O)NC2=O)C3=O)c1 (some centres undefined) |  |
